Experimental data published in ChEMBL document CHEMBL1139862, “Malaria-infected mice are cured by a single dose of novel artemisinin derivatives” (2007).

Experiments:
Assay type in all cases: functional
Mus musculus [1] = test: Survival of Plasmodium berghei GFP infected mice (Mus musculus) at 30 mg/kg, subcutaneous after single dose
In short: (§1)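 Single subcutaneous dose given on day 1 after infection; vehicle Tween 80 (70%)/ethanol (30%), then 10× dilution with water. Three animals per dimer group. Read-out is average survival in days after infection. Mice alive at day 30 were sacrificed, and if no parasites were detected they were counted cured. Parasitemia was measured by flow cytometry.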

Mus musculus [2] = test: Survival of Plasmodium berghei GFP infected mice (Mus musculus) at 3 mg/kg, subcutaneous after single dose; in short: as §1
Mus musculus [3] = test: Survival of Plasmodium berghei GFP infected mice (Mus musculus) at 10 mg/kg, subcutaneous after single dose; in short: as §1
Mus musculus [4] = test: Survival of Plasmodium berghei GFP infected mice (Mus musculus) at 30 mg/kg, peroral after three doses; settings: route oral
In short: as §1, with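 “Three consecutive daily oral doses starting” for “Single subcutaneous dose given on”, “Survivors” for “Mice alive”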

Structure (SMILES)	Survival (Mus musculus [1])	Survival (Mus musculus [2])	Survival (Mus musculus [3])	Survival (Mus musculus [4])
C[C@H]1[C@H](OC(=O)CCC(=O)O)O[C@@H]2O[C@@]3(C)CC[C@H]4[C@H](C)CC[C@@H]1[C@@]24OO3 [ARTESUNATE]	9.1 days	7.3 days	8.6 days	7.5 days
C[C@H]1[C@@H](CC(O)(COCc2ccncc2)C[C@H]2O[C@@H]3O[C@@]4(C)CC[C@H]5[C@H](C)CC[C@@H]([C@H]2C)[C@@]35OO4)O[C@@H]2O[C@@]3(C)CC[C@H]4[C@H](C)CC[C@@H]1[C@@]24OO3 (some centres not stated)	15 days	9.7 days	13.3 days	>30 days
Cc1ccc(COCC(C[C@H]2O[C@@H]3O[C@@]4(C)CC[C@H]5[C@H](C)CC[C@@H]([C@H]2C)[C@@]35OO4)C[C@H]2O[C@@H]3O[C@@]4(C)CC[C@H]5[C@H](C)CC[C@@H]([C@H]2C)[C@@]35OO4)cc1 (some centres not stated)	27 days	8 days	10 days	>30 days
C[C@H]1[C@@H](CC(C[C@H]2O[C@H]3O[C@@]4(C)CC[C@H]5[C@H](C)CC[C@@H]([C@H]2C)[C@@]35OO4)C(=O)NCc2ccccc2)O[C@@H]2O[C@@]3(C)CC[C@H]4[C@H](C)CC[C@@H]1[C@@]24OO3 (some centres not stated)	>30 days	12.3 days	15 days	12.7 days
C[C@H]1[C@@H](CC(C[C@H]2O[C@H]3O[C@@]4(C)CC[C@H]5[C@H](C)CC[C@@H]([C@H]2C)[C@@]35OO4)C(=O)NC(C)(C)C)O[C@@H]2O[C@@]3(C)CC[C@H]4[C@H](C)CC[C@@H]1[C@@]24OO3 (some centres not stated)	>30 days	14 days	25.3 days	14.7 days
C[C@H]1[C@@H](CC(CNc2ccccc2)C[C@H]2O[C@@H]3O[C@@]4(C)CC[C@H]5[C@H](C)CC[C@@H]([C@H]2C)[C@@]35OO4)O[C@@H]2O[C@@]3(C)CC[C@H]4[C@H](C)CC[C@@H]1[C@@]24OO3 (some centres not stated)	>30 days	8 days	12.3 days	–
C[C@H]1[C@@H](CC(C[C@H]2O[C@H]3O[C@@]4(C)CC[C@H]5[C@H](C)CC[C@@H]([C@H]2C)[C@@]35OO4)C(=O)NNC(=O)c2ccncc2)O[C@@H]2O[C@@]3(C)CC[C@H]4[C@H](C)CC[C@@H]1[C@@]24OO3 (some centres not stated)	>30 days	9 days	10 days	7 days
